Results reported in ChEMBL document CHEMBL1132309, “(R)-3,3,3-Trifluoro-2-hydroxy-2-methylpropionamides are orally active inhibitors of pyruvate dehydrogenase kinase” (J Med Chem, 1999).
Blank lines part the entries; values can stand above or below the molecule they belong to. Activity calls are given as the source filed them. No cut-off for these calls is given here.

What was measured:
[1] = target: T1, Pyruvate dehydrogenase kinase (Rattus norvegicus) (UniProt Q63065+A6IPZ9+Q64536+O54937); test: In vivo inhibition of pyruvate dehydrogenase kinase, reduced lactate level in normal 24 hr r fasted rats at 1 umol/kg oral dose; format: functional, organism-based; design: scale not given: the % may be the effect or the level left
[2] = target: T1, Pyruvate dehydrogenase kinase (Rattus norvegicus); test: In vivo inhibition of pyruvate dehydrogenase kinase, reduced lactate level in normal 24 hr r fasted rats at 10 umol/kg oral dose; format: functional, organism-based; design: scale not given: the % may be the effect or the level left
[3] = target: pyruvate dehydrogenase kinase (Sus scrofa); test: In vitro inhibitory activity against Pyruvate dehydrogenase kinase by primary enzymatic assay
[4] = target: T1, Pyruvate dehydrogenase kinase (Rattus norvegicus); test: In vivo inhibition of pyruvate dehydrogenase kinase, reduced lactate level in normal 24 hr r fasted rats at 3 umol/kg oral dose; format: functional, organism-based; design: scale not given: the % may be the effect or the level left
[5] = target: Pyruvate dehydrogenase kinase (Homo sapiens, UniProt Q15119+Q15120+Q16654+Q15118); test: […] inhibion of pyruvate dehydrogenase kinase, increased oxidation of lactate; format: functional
Summary of the method: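 Human fibroblasts, modified Ofenstein assay: conversion of [14C]lactate to 14CO2, taken as activation of the PDH complex. EC50 in μM ± standard error.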

[6] = target: T1, Pyruvate dehydrogenase kinase (Rattus norvegicus); test: In vivo inhibition of pyruvate dehydrogenase kinase, reduced lactate level in normal 24 hr r fasted rats at 300 umol/kg oral dose; Not active; format: functional, organism-based
[7] = target: T1, Pyruvate dehydrogenase kinase (Rattus norvegicus); test: In vivo inhibition of pyruvate dehydrogenase kinase, reduced lactate level in normal 24 hr r fasted rats at 300 umol/kg oral dose; format: functional, organism-based; design: scale not given: the % may be the effect or the level left
[8] = The time to reach maximum concentration of compound was measured at the dose of 300 umol/kg; format: ADME, organism-based; details: rat, in vivo
Summary of the method: (§1)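 Oral dosing at 30, 100 and 300 μmol/kg. Blood plasma concentrations followed to give peak concentration and estimated half-life.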

[9] = The maximum concentration of compound was measured at the dose of 300 umol/kg; format: ADME, organism-based; design: dose 300 umol/kg; details: rat, in vivo; summary of the method: as §1
[10] = The area under the curve of compound was measured at the dose of 300 umol/kg; format: ADME, organism-based; details: rat, in vivo; summary of the method: as §1
[11] = The area under the curve of compound was measured at the dose of 100 umol/kg; format: ADME, organism-based; details: rat, in vivo; summary of the method: as §1
[12] = The biological half life the compound was measured at the dose of 100 umol/kg; format: ADME, organism-based; details: rat, in vivo; summary of the method: as §1
[13] = target: T1, Pyruvate dehydrogenase kinase (Rattus norvegicus); test: In vivo inhibition of pyruvate dehydrogenase kinase, reduced lactate level in normal 24 hr r fasted rats at 30 umol/kg oral dose; format: functional, organism-based; design: scale not given: the % may be the effect or the level left
[14] = The maximum concentration of compound was measured at the dose of 100 umol/kg; format: ADME, organism-based; design: dose 100 umol/kg; details: rat, in vivo; summary of the method: as §1
[15] = target: T1, Pyruvate dehydrogenase kinase (Rattus norvegicus); test: In vivo inhibition of pyruvate dehydrogenase kinase, reduced lactate level in normal 24 hr r fasted rats at 100 umol/kg oral dose; format: functional, organism-based; design: scale not given: the % may be the effect or the level left
[16] = The time to reach maximum concentration of compound was measured at the dose of 100 umol/kg; format: ADME, organism-based; details: rat, in vivo; summary of the method: as §1
[17] = The time to reach maximum concentration of compound was measured at the dose of 30 umol/kg; format: ADME, organism-based; details: rat, in vivo; summary of the method: as §1
[18] = The area under the curve of compound was measured at the dose of 30 umol/kg; format: ADME, organism-based; details: rat, in vivo; summary of the method: as §1
[19] = target: T1, Pyruvate dehydrogenase kinase (Rattus norvegicus); test: In vivo inhibition of pyruvate dehydrogenase kinase, reduced lactate level in normal 24 hr r fasted rats at 100 uMmol/kg oral dose; format: functional, organism-based; design: dose or concentration left out as unconfirmed
[20] = The maximum concentration of compound was measured at the dose of 30 umol/kg; format: ADME, organism-based; design: dose 30 umol/kg; details: rat, in vivo; summary of the method: as §1
[21] = The biological half life the compound was measured at the dose of 30 umol/kg; format: ADME, organism-based; details: rat, in vivo; summary of the method: as §1
[22] = target: T1, Pyruvate dehydrogenase kinase (Rattus norvegicus); test: In vivo inhibition of pyruvate dehydrogenase kinase, reduced lactate level in normal 24 hr r fasted rats at 1 mmol/kg oral dose; format: functional, organism-based; design: scale not given: the % may be the effect or the level left

- Control [1]: 87%
- Control [2]: 74%
- IC50 [3]: 16.5 nM
- Control [4]: 90%
- EC50 [5]: 57 nM
Structure (SMILES): C[C@@H]1CN(C(=O)[C@@](C)(O)C(F)(F)F)[C@@H](C)CN1C(=O)c1ccc(C#N)cc1

- IC50 [3]: 9800 nM
Structure (SMILES): C[C@](O)(C(=O)Nc1ccccc1Cl)C(F)(F)F

- IC50 [3]: 35000 nM
Structure (SMILES): C[C@@](O)(C(=O)Nc1ccccc1)C(F)(F)F

- IC50 [3]: 9300 nM
Structure (SMILES): C[C@@](O)(C(=O)Nc1ccc(S(=O)(=O)N2CCCCC2)cc1)C(F)(F)F

- IC50 [3]: 120 nM
Structure (SMILES): COC(=O)c1ccc(NC(=O)[C@@](C)(O)C(F)(F)F)c(Cl)c1

- IC50 [3]: 82 nM
Structure (SMILES): C[C@@H]1CN(C(=O)[C@@](C)(O)C(F)(F)F)[C@@H](C)CN1Cc1ccccc1

- Control [6]: inactive
- IC50 [3]: 300 nM
- EC50 [5]: 5400 nM
Structure (SMILES): C[C@@](O)(C(=O)Nc1ccccc1Cl)C(F)(F)F

- Control [6]: inactive
Structure (SMILES): CC(O)(C(=O)Nc1ccc(C(=O)c2ccccc2)cc1)C(F)(F)F (single isomer, unassigned)

Structure (SMILES): C[C@@](O)(C(=O)Nc1ccc(S(=O)(=O)F)cc1Cl)C(F)(F)F
- IC50 [3]: 77 nM

- Control [7]: 72%
- Tmax [8]: 6 h
- Cmax [9]: 53.8 µM
- IC50 [3]: 55 nM
- EC50 [5]: 17000 nM
- AUC [10]: 670 µM·h
Structure (SMILES): C[C@@](O)(C(=O)Nc1ccc(S(=O)(=O)N2CCNCC2)cc1Cl)C(F)(F)F

- IC50 [3]: 6200 nM
Structure (SMILES): C[C@@](O)(C(=O)NC1CCCCC1)C(F)(F)F

- AUC [11]: 143 µM·h
- half-life [12]: 4.6 h
- IC50 [3]: 90 nM
- Control [13]: 98%
- EC50 [5]: 1400 nM
- Cmax [14]: 87.3 µM
- Control [15]: 70%
- Tmax [16]: 0.5 h
Structure (SMILES): C[C@@](O)(C(=O)Nc1ccc(C(=O)O)cc1Cl)C(F)(F)F

- IC50 [3]: 21 nM
Structure (SMILES): C[C@@H]1CN(C(=O)[C@@](C)(O)C(F)(F)F)CCN1C(=O)OCc1ccccc1

- IC50 [3]: 6700 nM
Structure (SMILES): C[C@@](O)(C(=O)N1CCN(C(=O)c2ccc(C#N)cc2)CC1)C(F)(F)F

- IC50 [3]: 200000 nM
Structure (SMILES): C[C@](O)(C(=O)NC1CCCCC1)C(F)(F)F

- Tmax [17]: 1.25 h
- AUC [18]: 196 µM·h
- Control [2]: 90%
- IC50 [3]: 79 nM
- Control [13]: 60%
- Control [19]: 67%
- Cmax [20]: 23.8 µM
- EC50 [5]: 250 nM
- half-life [21]: 3 h
Structure (SMILES): C[C@@H]1CN(C(=O)[C@@](C)(O)C(F)(F)F)CCN1C(=O)c1ccc(C#N)cc1

- Control [6]: inactive
- IC50 [3]: 1500 nM
- EC50 [5]: 590 nM
Structure (SMILES): C[C@@](O)(C(=O)Nc1ccc(C(=O)N2CCCCC2)cc1Cl)C(F)(F)F

- IC50 [3]: 110 nM
Structure (SMILES): C[C@@](O)(C(=O)Nc1ccc(C(=O)c2ccccc2)cc1Cl)C(F)(F)F

Structure (SMILES): O=C([O-])C(Cl)Cl.[Na+]
- Control [22]: 70%
